Laboratory results as given in ChEMBL document CHEMBL5500387, “Design, synthesis of combretastatin A-4 piperazine derivatives as potential antitumor agents by inhibiting tubulin polymerization and inducing autophagy in HCT116 cells” (Eur J Med Chem, 2024).
pIC50: −log10 of the molar value.

Key:
HCT-116 [1] = experiment: Cytotoxicity against human HCT-116 cells assessed as inhibition of cell proliferation measured after 72 hrs by CCK-8 assay; type: functional, cell-based; conditions: HCT-116, 72 h
How it was run: (§1)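 Cells seeded at 2×10^3 per well and grown overnight in 10% FBS medium: HCT116 in McCoy's 5A, A549 and AGS in F-12K, SK-MES-1 in DMEM. Compounds added at varied concentrations with 0.1% DMSO control, 72 h at 37 °C. 10% CCK-8 for 2 h, then A450 read. Survival = (As−Ab)/(Ac−Ab)×100%. IC50 from curve fitting.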

A549 [2] = experiment: Cytotoxicity against human A549 cells assessed as inhibition of cell proliferation measured after 72 hrs by CCK-8 assay; type: functional, cell-based; conditions: A549, 72 h; how it was run: as §1
AGS = experiment: Cytotoxicity against human AGS cells assessed as inhibition of cell proliferation measured after 72 hrs by CCK-8 assay; type: functional, cell-based; how it was run: as §1
SK-MES-1 = experiment: Cytotoxicity against human SK-MES-1 cells assessed as inhibition of cell proliferation measured after 72 hrs by CCK-8 assay; type: functional, cell-based; conditions: SK-MES-1, 72 h; how it was run: as §1
[3] = Cytotoxicity against human NCM460 cells assessed as inhibition of cell proliferation measured after 72 hrs by CCK-8 assay; type: toxicity, cell-based
How it was run: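 NCM460 normal colonic epithelial cells seeded at 2×10^3 cells/well and grown overnight in RPMI-1640 with 10% FBS. Compounds added at a range of concentrations, 0.1% DMSO as negative control, 72 h at 37 °C. Read-out by CCK-8 (10%, 2 h) at 450 nm. Survival = (As−Ab)/(Ac−Ab)×100%; IC50 taken as concentration giving 50% inhibition of proliferation.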

HCT-116 [4] = experiment: Induction of cell cycle arrest in human HCT-116 cells assessed as accumulation of cells at S phase at 0.1 uM measured after 24 hrs by PI/RNase staining based flow cytometry analysis (reference value: 38.29%); type: functional
HCT-116 [5] = experiment: Induction of cell cycle arrest in human HCT-116 cells assessed as accumulation of cells at G2/M phase at 0.1 uM measured after 24 hrs by PI/RNase staining based flow cytometry analysis (reference value: 28.83%); type: functional
HCT-116 [6] = experiment: Induction of cell cycle arrest in human HCT-116 cells assessed as accumulation of cells at S phase at 0.2 uM measured after 24 hrs by PI/RNase staining based flow cytometry analysis (reference value: 38.29%); type: functional
HCT-116 [7] = experiment: Induction of cell cycle arrest in human HCT-116 cells assessed as accumulation of cells at S phase at 0.3 uM measured after 24 hrs by PI/RNase staining based flow cytometry analysis (reference value: 38.29%); type: functional
HCT-116 [8] = experiment: Induction of cell cycle arrest at G2/M phase in human HCT-116 cells assessed as reduction in Cyclin B1 protein expression measured after 48 hrs by Western blot analysis; type: functional, cell-based; conditions: dose 0.1-0.3 µM
How it was run: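 HCT116 cells given 0.1, 0.2 or 0.3 μM for 48 h, with 0.1% DMSO control. Lysates run on SDS-PAGE and blotted to PVDF. Probed with anti-Cdc2 and anti-Cyclin B1 (1:1000), β-actin as loading control, HRP secondary, and chemiluminescence. Band quantities expressed relative to control set to 1. Three independent experiments.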

A549 [9] = experiment: Induction of cell cycle arrest in human A549 cells assessed as accumulation of cells at G0/G1 phase at 0.1 uM measured after 24 hrs by PI/RNase staining based analysis (reference value: 41.91%); type: functional
A549 [10] = experiment: Induction of cell cycle arrest in human A549 cells assessed as accumulation of cells at G2/M phase at 0.1 uM measured after 24 hrs by PI/RNase staining based analysis (reference value: 10.22%); type: functional
A549 [11] = experiment: Induction of cell cycle arrest in human A549 cells assessed as accumulation of cells at G0/G1 phase at 0.2 uM measured after 24 hrs by PI/RNase staining based analysis (reference value: 41.91%); type: functional
A549 [12] = experiment: Induction of cell cycle arrest in human A549 cells assessed as accumulation of cells at S phase at 0.2 uM measured after 24 hrs by PI/RNase staining based analysis (reference value: 24.95%); type: functional
A549 [13] = experiment: Induction of cell cycle arrest in human A549 cells assessed as accumulation of cells at S phase at 0.3 uM measured after 24 hrs by PI/RNase staining based analysis (reference value: 24.95%); type: functional
A549 [14] = experiment: Induction of cell cycle arrest in human A549 cells assessed as accumulation of cells at G2/M phase at 0.3 uM measured after 24 hrs by PI/RNase staining based analysis (reference value: 10.22%); type: functional
A549 [15] = experiment: Induction of apoptosis in human A549 cells assessed as live cells at 0.1 uM measured after 24 hrs by Annexin V-APC/PI staining based flow cytometry analysis (reference value: 96.91%); type: functional
A549 [16] = experiment: Induction of apoptosis in human A549 cells assessed as early apoptotic cells at 0.1 uM measured after 24 hrs by Annexin V-APC/PI staining based flow cytometry analysis (reference value: 1.73%); type: functional
A549 [17] = experiment: Induction of apoptosis in human A549 cells assessed as late apoptotic cells at 0.1 uM measured after 24 hrs by Annexin V-APC/PI staining based flow cytometry analysis (reference value: 0.86%); type: functional
A549 [18] = experiment: Induction of apoptosis in human A549 cells assessed as dead cells at 0.1 uM measured after 24 hrs by Annexin V-APC/PI staining based flow cytometry analysis (reference value: 0.50%); type: functional
A549 [19] = experiment: Induction of apoptosis in human A549 cells assessed as live cells at 0.2 uM measured after 24 hrs by Annexin V-APC/PI staining based flow cytometry analysis (reference value: 96.91%); type: functional
A549 [20] = experiment: Induction of apoptosis in human A549 cells assessed as early apoptotic cells at 0.2 uM measured after 24 hrs by Annexin V-APC/PI staining based flow cytometry analysis (reference value: 1.73%); type: functional
A549 [21] = experiment: Induction of apoptosis in human A549 cells assessed as live cells at 0.3 uM measured after 24 hrs by Annexin V-APC/PI staining based flow cytometry analysis (reference value: 96.91%); type: functional
A549 [22] = experiment: Induction of apoptosis in human A549 cells assessed as early apoptotic cells at 0.3 uM measured after 24 hrs by Annexin V-APC/PI staining based flow cytometry analysis (reference value: 1.73%); type: functional
A549 [23] = experiment: Induction of apoptosis in human A549 cells assessed as late apoptotic cells at 0.3 uM measured after 24 hrs by Annexin V-APC/PI staining based flow cytometry analysis (reference value: 0.86%); type: functional
[24] = Toxicity in female BALB/c nude mouse xenografted with human HCT-116 cells assessed as adverse effects at 20 to 40 mg/kg, ip administered every 2 days for 20 days; type: organism-based; conditions: in vivo, 480 h, dose 20-40 mg/kg, time 20 day
How it was run: (§2)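 Female BALB/c nude mice, 5 weeks old, bearing subcutaneous HCT116 xenografts (started at 100 mm³), randomised into groups of ten. Saline-injected ip controls. Body weight monitored throughout the 20-day intraperitoneal treatment.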

[25] = Toxicity in female BALB/c nude mouse xenografted with human HCT-116 cells assessed as reduction in body weight at 20 to 40 mg/kg, ip administered every 2 days for 20 days; type: organism-based; conditions: in vivo, 480 h, dose 20-40 mg/kg, time 20 day; how it was run: as §2

COc1ccc(/C=C(/C(=O)N2CCN(c3ccc(C)cc3)CC2)c2cc(OC)c(OC)c(OC)c2)cc1O
pIC50 (HCT-116 [1]): 6.64 | pIC50 (A549 [2]): 6.60 | pIC50 (AGS): 6.24 | pIC50 (SK-MES-1): 6.37 | IC50 at 72 h [3]: 1090 nM | Activity (HCT-116 [4]): 31.95% | Activity (HCT-116 [5]): 33.79% | Activity (HCT-116 [6]): 21.17% | Activity (HCT-116 [7]): 6.31% | Activity (HCT-116 [8]): Dose-Dependent Effect | Activity (A549 [9]): 69.3% | Activity (A549 [10]): 5.75% | Activity (A549 [11]): 77.73% | Activity (A549 [12]): 13.76% | Activity (A549 [13]): 7.17% | Activity (A549 [14]): 5.65% | Activity (A549 [15]): 86.04% | Activity (A549 [16]): 10.34% | Activity (A549 [17]): 2.78% | Activity (A549 [18]): 0.83% | Activity (A549 [19]): 76.79% | Activity (A549 [20]): 17.43% | Activity (A549 [21]): 68.79% | Activity (A549 [22]): 21.09% | Activity (A549 [23]): 8.87% | Activity [24]: Non-Toxic | Activity [25]: Non-Toxic
